For series [1], the system named is Candida albicans. The series can be described thus: Antifungal activity against Candida albicans ATCC 10231. The series is classed as functional. The method, boiled down: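 Planktonic C. albicans ATCC 10231 cells; compounds tested up to 128 μg/mL. MIC50 defined as lowest concentration producing 50% growth inhibition; three independent experiments, each in triplicate, values given as median.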

The subject of series [2] is Candida albicans. The series can be described thus: Antibiofilm activity against Candida albicans ATCC 10231 assessed as inhibition of biofilm formation. The series is classed as functional. The method, boiled down:
(§1)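 C. albicans ATCC 10231 biofilm, tested during formation and as mature (48 h) biofilm; compounds tested up to 128 μg/mL. BMIC50 taken as lowest concentration giving 50% decrease of biofilm relative to untreated growth control; three independent experiments in triplicate, median reported.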

The nature of series [3]: Metal chelating activity assessed as Fe3+-compound complex formation by UV-visible spectrophotometry. The method, boiled down:
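Stoichiometry of ligand–Fe3+ complex found by Job's method of continuous variations from UV titration spectra, Job's plot read at 302 nm; stability constant (logKstab) then calculated by UV–Vis spectroscopy for the determined stoichiometry.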

Series [4] can be described thus: Metal chelating activity assessed as Cu2+-compound complex formation by UV-visible spectrophotometry. The gist of the method:
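UV–Vis spectroscopic titration of the ligand with Cu2+. The stability constant was calculated from the spectra once the 1:1 stoichiometry was known, and is reported as logKstab ±.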

The test system of series [5] is Candida albicans. The series can be described thus: Antibiofilm activity against Candida albicans ATCC 10231 assessed as reduction in mature biofilm. The series is classed as functional. The method, boiled down: as §1
Series [6] in a line: Toxicity in Galleria mellonella larvae assessed as survival at 256 ug/ml measured after 24 hrs relative to control. To be noted: at 256 µg/mL. The gist of the method: (§2)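 G. mellonella larvae were injected with 20 μL of compound in sterile water containing less than 1% v/v DMSO, into the last left pro-leg. Doses were 32–512 µg/mL. Survival was scored at 24, 48 and 72 h and is given as the mean percentage of three independent experiments.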

The nature of series [7]: Toxicity in Galleria mellonella larvae assessed as survival at 32 ug/ml measured after 48 hrs relative to control. To be noted: at 32 µg/mL. The method, boiled down:
as §2

Series [8] in a line: Toxicity in Galleria mellonella larvae assessed as survival at 512 ug/ml measured after 48 hrs relative to control. Conditions: at 512 µg/mL. The method, boiled down:
as §2

Series [9] is described as follows: Toxicity in Galleria mellonella larvae assessed as survival at 128 ug/ml measured after 48 hrs relative to control. To be noted: at 128 µg/mL. The method, boiled down: as §2
The nature of series [10]: Toxicity in Galleria mellonella larvae assessed as survival at 32 ug/ml measured after 24 hrs relative to control. Conditions: at 32 µg/mL. The gist of the method: as §2
A short description of series [11]: Metal chelating activity assessed as stoichiometry ratio of 1:1 for Cu2+-compound complex formation by UV-visible spectrophotometry.
The nature of series [12]: Toxicity in Galleria mellonella larvae assessed as survival at 128 ug/ml measured after 72 hrs relative to control. Conditions: at 128 µg/mL. The method, boiled down: as §2
Series [13] can be described thus: Toxicity in Galleria mellonella larvae assessed as survival at 512 ug/ml measured after 72 hrs relative to control. Conditions: at 512 µg/mL. The gist of the method: as §2
For series [14], the system named is Candida albicans. The series can be described thus: Antibiofilm activity against Candida albicans ATCC 10231 assessed as inhibition of biofilm formation in presence of Fe3+. The series is classed as functional, organism-based. Conditions: dose 8-128 µg/ml. The gist of the method: (§3)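 C. albicans ATCC 10231 biofilm-formation assay run in culture medium enriched with increasing concentrations of Fe3+ or Cu2+. BMIC50 is the lowest drug concentration giving a 50% decrease of biofilm relative to the untreated growth control. Three independent experiments in triplicate; data reported as percentage of inhibition ± standard deviation.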

Series [15] in a line: Metal chelating activity assessed as stoichiometry ratio of 1:1 for Fe3+-compound complex formation by UV-visible spectrophotometry.
For series [16], the system named is Candida albicans. The series can be described thus: Antibiofilm activity against Candida albicans ATCC 10231 assessed as inhibition of biofilm formation in presence of Cu2+. The series is classed as functional, organism-based. To be noted: dose 8-128 µg/ml. The method, boiled down: as §3
Series [17] is described as follows: Toxicity in Galleria mellonella larvae assessed as survival at 64 ug/ml measured after 48 hrs relative to control. Conditions: at 64 µg/mL. The gist of the method: as §2
A short description of series [18]: Toxicity in Galleria mellonella larvae assessed as survival at 32 ug/ml measured after 72 hrs relative to control. To be noted: at 32 µg/mL. The gist of the method:
as §2

A short description of series [19]: Toxicity in Galleria mellonella larvae assessed as survival at 256 ug/ml measured after 72 hrs relative to control. To be noted: at 256 µg/mL. The gist of the method:
as §2

Series [20] is described as follows: Toxicity in Galleria mellonella larvae assessed as survival at 128 ug/ml measured after 24 hrs relative to control. To be noted: at 128 µg/mL. The method, boiled down: as §2
The nature of series [21]: Toxicity in Galleria mellonella larvae assessed as survival at 512 ug/ml measured after 24 hrs relative to control. Conditions: at 512 µg/mL. The method, boiled down: as §2
The nature of series [22]: Toxicity in Galleria mellonella larvae assessed as survival at 256 ug/ml measured after 48 hrs relative to control. To be noted: at 256 µg/mL. The method, boiled down:
as §2

Series [23] can be described thus: Toxicity in Galleria mellonella larvae assessed as survival at 64 ug/ml measured after 24 hrs relative to control. To be noted: at 64 µg/mL. The gist of the method:
as §2

A short description of series [24]: Toxicity in Galleria mellonella larvae assessed as survival at 64 ug/ml measured after 72 hrs relative to control. To be noted: at 64 µg/mL. The gist of the method:
as §2

In general, MIC50 refers to an inhibitory concentration at the 50% level, which refers to growth in some studies and to a panel of isolates in others.

≈ marks a conversion by molar mass, not a printed value. Calls of active or inactive are those of the source.

In series [1], `Cc1c(O)c(=O)ccn1CCCCNC(=O)C(C)c1ccc(CC(C)C)cc1` (centres undefined) gave an MIC50 of 4 µg/mL (≈ 10.4 µM). Besides, the MBIC50 was 128 µg/mL in [2] and over 128 µg/mL in series [5]. Besides, the result in series [3] and in [4] was Active.
In the case of `Cc1c(O)c(=O)ccn1CCCn1ccnc1.Cl`, the MIC50 in series [1] is over 128 µg/mL. In addition, the MBIC50 in series [2] and in series [5] was over 128 µg/mL in each case.
The molecule `Cc1c(O)c(=O)ccn1CCCCCCn1ccc(=O)c(O)c1C.Cl.Cl` displayed an MIC50 in [1] of over 128 µg/mL. Further, the MBIC50 in [2] and in series [5] was over 128 µg/mL throughout.
With `COc1ccccc1Cn1ccc(=O)c(O)c1C.Cl`, the MIC50 in series [1] is over 128 µg/mL. The MBIC50 in series [2] and in series [5] was over 128 µg/mL each time.
`Cc1c(OCc2ccccc2)c(=O)ccn1CCCCCn1ccc(=O)c(OCc2ccccc2)c1C` returned an MIC50 in series [1] of over 128 µg/mL. The MBIC50 in series [2] and in series [5] was over 128 µg/mL each time.
`Cc1c(O)c(=O)ccn1CCCCc1ccccc1.Cl` came in with an MIC50 in [1] of 16 µg/mL. Further, the survival at 24 h in series [6], in series [10], in series [20], in series [21] and in series [23] was 100% throughout. The MBIC50 is 16 µg/mL in [2] and over 128 µg/mL in series [5]. The survival at 48 h was 100% in series [7]; 96% in series [8]; 100% in series [9]; 100% in [17]; 100% in series [22]. Besides, the outcome in series [3], in series [11], in series [15] and in series [4] was Active. Also, the survival at 72 h in series [12] turned out to be 100%; in series [13], 86%; in [18], 100%; in series [19], 100%; in series [24], 100%. In addition, the inhibition result in [14] and in series [16] was “Dose-Dependent Effect” throughout.
Molecule `Cc1c(O)c(=O)ccn1C` [DEFERIPRONE] gave an MIC50 in series [1] of 128 µg/mL (≈ 920 µM). The figures for the MBIC50 in [2] and in series [5] were 32 µg/mL and 128 µg/mL, respectively.
In the case of `Cc1c(OCc2ccccc2)c(=O)ccn1CCCCn1ccc(=O)c(OCc2ccccc2)c1C`, the MIC50 in series [1] is over 128 µg/mL. For the same molecule, the MBIC50 in series [2] is 128 µg/mL; in series [5] it was over 128 µg/mL.
For `Cc1c(OCc2ccccc2)c(=O)ccn1CCCCNC(=O)C(C)c1ccc(C(=O)c2ccccc2)cc1` (centres undefined), in that order: over 128 µg/mL, over 128 µg/mL and over 128 µg/mL.
For `Cc1c(O)c(=O)ccn1CCCCn1ccc(=O)c(O)c1C.Cl.Cl`, in that order: over 128 µg/mL, over 128 µg/mL and over 128 µg/mL.
Regarding `Cc1c(O)c(=O)ccn1CCCCNC(=O)Cc1ccc(CC(C)C)cc1`, the MIC50 in [1] came out at 8 µg/mL (≈ 21.6 µM). For the same molecule, the results for the MBIC50 in series [2] and in series [5] were 64 µg/mL and 128 µg/mL, respectively.
For `Cc1c(OCc2ccccc2)c(=O)ccn1CCCCCCn1ccc(=O)c(OCc2ccccc2)c1C`, the MIC50 in series [1] was over 128 µg/mL. The MBIC50 in [2] and in series [5] was over 128 µg/mL each time.
In series [1], `Cc1c(OCc2ccccc2)c(=O)ccn1CCCCNC(=O)Cc1ccccc1` returned an MIC50 of over 128 µg/mL. Besides, the MBIC50 in series [2] and in series [5] was over 128 µg/mL in each case.
For `Cc1c(OCc2ccccc2)c(=O)ccn1CCCCNC(=O)Cc1ccc(CC(C)C)cc1`, in series [1], the MIC50 is over 128 µg/mL. Also, the figures for the MBIC50 in series [2] and in [5] were 64 µg/mL and over 128 µg/mL, respectively.
Turning to `Cc1c(O)c(=O)ccn1CCCc1ccccc1.Cl`, the MIC50 in [1] is 32 µg/mL. The MBIC50 in series [2] was 32 µg/mL; in [5], over 128 µg/mL.
Molecule `Cc1c(OCc2ccccc2)c(=O)ccn1CCCc1ccccc1` displayed an MIC50 in series [1] of over 128 µg/mL. Moreover, the MBIC50 in series [2] and in [5] was over 128 µg/mL throughout.
In series [1], `COc1ccccc1Cn1ccc(=O)c(OCc2ccccc2)c1C` came in with an MIC50 of over 128 µg/mL. Moreover, the MBIC50 in series [2] and in series [5] was over 128 µg/mL throughout.
`Cc1c(OCc2ccccc2)c(=O)ccn1CCCCNC(=O)C(C)c1ccc(CC(C)C)cc1` (centres undefined) showed an MIC50 in series [1] of over 128 µg/mL. For the same molecule, the MBIC50 in [2] was 32 µg/mL; in series [5] it was over 128 µg/mL. Further, the result in series [3] was Active.
In series [1], `Cc1c(O)c(=O)ccn1CCCCNC(=O)C(C)c1ccc(C(=O)c2ccccc2)cc1` (centres undefined) showed an MIC50 of over 128 µg/mL. Besides, the MBIC50 in series [2] was 128 µg/mL; in series [5], over 128 µg/mL.
The corresponding values for `Cc1c(OCc2ccccc2)c(=O)ccn1CCCn1ccnc1` are over 128 µg/mL, over 128 µg/mL and over 128 µg/mL.
The corresponding values for `Cc1c(O)c(=O)ccn1CCCCNC(=O)Cc1ccccc1` are over 128 µg/mL, over 128 µg/mL and over 128 µg/mL.
For `Cc1c(O)c(=O)ccn1CCCCCn1ccc(=O)c(O)c1C.Cl.Cl`, in that order: over 128 µg/mL, 128 µg/mL and over 128 µg/mL.
`Cc1c(OCc2ccccc2)c(=O)ccn1CCCCc1ccccc1` yielded an MIC50 in [1] of over 128 µg/mL. Further, the MBIC50 in series [2] and in series [5] was over 128 µg/mL in each case. In addition, the outcome in series [3] was Active.

These data come from ChEMBL document CHEMBL4834441, “Design, synthesis and biological evaluation of a series of iron and copper chelating deferiprone derivatives as new agents active against Candida albicans” (Bioorg Med Chem Lett, 2021).
